Results from ChEMBL document CHEMBL4616638, “Inhibition of HIV-1 RT activity by a new series of 3-(1,3,4-thiadiazol-2-yl)thiazolidin-4-one derivatives” (Bioorg Med Chem, 2020).

Legend:
[1] = target: Human immunodeficiency virus type 1 reverse transcriptase (Human immunodeficiency virus 1, UniProt Q72547); experiment: Inhibition of wild type recombinant HIV1 reverse transcriptase p66/p51 using poly(rA)/oligo(dT)16 as template/primer measured after 40 mins by picogreen dye-based spectrofluorometric method
[2] = Selectivity index, ratio of CC50 for human MT4 cells to EC50 for antiviral activity againstHIV1 infected in human MT4 cells; format: toxicity, cell-based; conditions: read-out: Ratio CC50/EC50
In short: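 Ratio CC50/EC50, both from the same 5-day MTT run in MT-4 cells, mock-infected versus HIV-infected (100–300 CCID50) wells.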

[3] = Cytotoxicity against human MT4 cells assessed as reduction in cell viability after 5 days by MTT assay; format: cell-based
In short: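 Mock-infected MT-4 cells (6 × 10^5 cells/ml) run alongside infected wells, receiving serial 5-fold compound dilutions in triplicate. After 5 days, MTT formazan read at 540 and 690 nm, median of three wells. CC50 is the concentration lowering OD540 of mock-infected control by 50%.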

[4] = test system: Human immunodeficiency virus 1; experiment: Antiviral activity against HIV1 infected in human MT4 cells assessed as reduction in virus-induced cytopathic effect after 5 days by MTT assay; format: functional, organism-based; conditions: Human immunodeficiency virus 1, MT4, 120 h
In short: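 HIV stock at 100–300 CCID50 added to MT-4 cells (6 × 10^5 cells/ml after centrifugation of exponentially growing cells), compounds as serial 5-fold dilutions in triplicate wells. After 5 days, viability read by MTT reduction at 540 and 690 nm, median of three wells. EC50 taken as concentration reducing virus-induced cytopathic effect by 50%.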

| SMILES | IC50 [1] [µM] | selectivity ratio [2] | CC50 at 120 h [3] [µM] | EC50 [4] [µM] |
| --- | --- | --- | --- | --- |
| O=C1CSC(c2ccccc2)N1c1nnc(S)s1 (stereo unspecified) | > 100 | 13 | > 423 | 32 |
| CS(=O)(=O)c1ccc(NC(=O)CSc2nnc(N3C(=O)CSC3c3ccccc3)s2)cc1 (stereo unspecified) | 40.6 | < 1 | 130 | > 130 |
| O=C1CSC(c2ccccc2Cl)N1c1nnc(S)s1 (stereo unspecified) | > 100 | < 1 | 200 | > 200 |
| NS(=O)(=O)c1ccc(NC(=O)CSc2nnc(N3C(=O)CSC3c3ccc(Cl)cc3)s2)cc1 (stereo unspecified) | 72 | – | ≥ 222 | ≥ 225 |
| NS(=O)(=O)c1ccc(NC(=O)CSc2nnc(N3C(=O)CSC3c3ccccc3Cl)s2)cc1 (stereo unspecified) | 21.8 | – | ≥ 18.8 | > 18.8 |
| CS(=O)(=O)c1ccc(NC(=O)CSc2nnc(N3C(=O)CSC3c3ccccc3Cl)s2)cc1 (stereo unspecified) | 11.8 | – | ≥ 173 | ≥ 173 |
| CS(=O)(=O)c1ccc(NC(=O)CSc2nnc(N3C(=O)CSC3c3cccc(Cl)c3)s2)cc1 (stereo unspecified) | 15.8 | < 1 | 113 | > 113 |
| NS(=O)(=O)c1ccc(NC(=O)CSc2nnc(N3C(=O)CSC3c3ccccc3)s2)cc1 (stereo unspecified) | 30.6 | < 1 | 99.2 | > 99.2 |
| O=C1CSC(c2cccc(Cl)c2)N1c1nnc(S)s1 (stereo unspecified) | > 100 | < 1 | 238 | > 238 |
| Cc1ccnc2c1NC(=O)c1cccnc1N2C1CC1 [NEVIRAPINE] | – | – | > 15 | – |
| NS(=O)(=O)c1ccc(NC(=O)CSc2nnc(N3C(=O)CSC3c3cccc(Cl)c3)s2)cc1 (stereo unspecified) | 19.2 | < 1 | 118 | > 118 |
| O=C1CSC(c2ccc(Cl)cc2)N1c1n[nH]c(=S)s1 (stereo unspecified) | > 363 | < 1 | 195 | > 195 |
| CS(=O)(=O)c1ccc(NC(=O)CSc2nnc(N3C(=O)CSC3c3ccc(Cl)cc3)s2)cc1 (stereo unspecified) | 39.4 | < 1 | 116 | > 116 |
